Measured values published in ChEMBL document CHEMBL1141610, “Design, synthesis, and studies of small molecule STAT3 inhibitors” (Bioorg Med Chem Lett, 2008).
The source made the active and inactive calls. The calls are words filed in the database; no cut-off is given here.

Experiments:
PC-3 = experiment: Antiproliferative activity against human PC3 cells after 72 hrs by MTS assay; format: functional, cell-based; settings: PC-3, 72 h
How it was run: (§1)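 Cells seeded at 2000 per well, exposed to varying compound concentrations for 72 h. Viability read by MTS assay. IC50 values are means of two separate experiments, each run in triplicate.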

MCF7 = experiment: Antiproliferative activity against human MCF7 cells after 72 hrs by MTS assay; format: functional, cell-based; settings: MCF7, 72 h; how it was run: as §1
LNCaP = experiment: Antiproliferative activity against human LNCaP cells after 72 hrs by MTS assay; format: functional, cell-based; how it was run: as §1
DU-145 = experiment: Antiproliferative activity against human DU145 cells after 72 hrs by MTS assay; format: functional, cell-based; settings: DU-145, 72 h; how it was run: as §1
[1] = biological target: Signal transducer and activator of transcription 3 (Homo sapiens) (UniProt P40763); experiment: Inhibition of STAT3 binding to DNA
Chain of Signal transducer and activator of transcription 3 (Homo sapiens) (P40763 whole entry): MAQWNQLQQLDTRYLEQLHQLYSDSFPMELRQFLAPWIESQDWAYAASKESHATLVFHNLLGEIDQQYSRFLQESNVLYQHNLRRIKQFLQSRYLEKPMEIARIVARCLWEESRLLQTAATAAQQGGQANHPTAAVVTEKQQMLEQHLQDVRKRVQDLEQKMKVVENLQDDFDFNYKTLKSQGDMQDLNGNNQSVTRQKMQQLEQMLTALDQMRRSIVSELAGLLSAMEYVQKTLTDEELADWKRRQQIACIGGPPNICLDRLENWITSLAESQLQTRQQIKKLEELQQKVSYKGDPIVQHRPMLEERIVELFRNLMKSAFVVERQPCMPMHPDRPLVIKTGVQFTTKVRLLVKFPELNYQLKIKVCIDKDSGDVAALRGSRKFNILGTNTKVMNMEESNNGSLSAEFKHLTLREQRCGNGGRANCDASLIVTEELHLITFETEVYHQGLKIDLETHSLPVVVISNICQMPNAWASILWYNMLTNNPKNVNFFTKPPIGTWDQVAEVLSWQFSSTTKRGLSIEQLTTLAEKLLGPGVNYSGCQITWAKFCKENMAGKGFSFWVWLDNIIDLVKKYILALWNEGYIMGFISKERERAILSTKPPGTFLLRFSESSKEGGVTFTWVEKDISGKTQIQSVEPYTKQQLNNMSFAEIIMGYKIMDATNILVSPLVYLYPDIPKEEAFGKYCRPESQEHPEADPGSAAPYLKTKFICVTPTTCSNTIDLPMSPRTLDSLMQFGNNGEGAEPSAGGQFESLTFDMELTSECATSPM

With CC(=O)c1cccc2c1C(=O)c1cccc(O)c1C2=O the IC50 (PC-3) was 13.4 µM, the IC50 (MCF7) was 88.5 µM and the IC50 (LNCaP) was 34.1 µM. For the same compound, the IC50 (DU-145) was 16.2 µM.

C[C@@H]1CC(=O)c2c(ccc3c2C(=O)c2cccc(O)c2C3=O)C1 [OCHROMYCINONE] was tested, and the IC50 (PC-3) was 18.7 µM, the IC50 (MCF7) was 124 µM and the IC50 (DU-145) was 12.2 µM. For the same compound, the Activity [1] was “Active”.

For CC(=O)c1cccc2c1C(=O)c1c(O)cccc1C2=O, the IC50 (PC-3) was 32.4 µM, the IC50 (LNCaP) was 31.5 µM and the IC50 (DU-145) was 31.5 µM.

In the case of COc1cccc2c1C(=O)c1c(C(C)=O)cccc1C2=O, the IC50 (PC-3) is reported as greater than 100 µM, the IC50 (LNCaP) is reported as greater than 100 µM and the IC50 (DU-145) is reported as greater than 100 µM.

COc1cccc2c1C(=O)c1cccc(C(C)=O)c1C2=O showed an IC50 (PC-3) greater than 100 µM, an IC50 (LNCaP) greater than 100 µM and an IC50 (DU-145) greater than 100 µM.
